# Measured values from PubChem BioAssay.
# Active and inactive are the calls of the source.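 The calls were made as follows, unless noted: active = NADPH fluorescence slope more negative than the mean of all samples by about 3 SD, 99.7% confidence; inactive = the rest.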
# Legend:
# [1] = inhibitors of TNFa-induced NFkB p65 translocation, primary screen, imaging, HUVEC, MLSMR starter and 10KST1 sets (AID 438;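 active = inhibition above 20% together with a positive visual image hit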;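 also: compound added about 3h40 before a 20 min TNFalpha stimulation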;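 as to inhibition: signal is the nuclear over cytoplasmic p65 intensity ratio per well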); conditions: HUVEC TNFa-induced p65 nuclear translocation; cell count: measured here: nuclei count (cytotoxicity indicator), at 2.08 µM; inhibition: at 2 µM, stronger effect = higher value, 0% TNFa-plus-vehicle, 100% no-TNFa wells
# [2] = inhibitors of mutant huntingtin aggregation, primary screen, imaging, exon1htt(103Q)mCFP cells, high-content imaging (AID 483;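 active = visual image review flags a hit and inhibition of aggregation exceeds 20%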;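 also: compound exposure lasted 3 days before fixation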;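 as to nuclei count: percent of the per-plate median nuclei count of sample wells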); conditions: exon1htt(103Q)mCFP cell line, aggregate imaging, at 2 µM; inhibition of aggregation: stronger effect = higher value; nuclei count: measured here: cell count, toxicity
# [3] = inhibitors of E-selectin induction by TNFa, primary screen, imaging, HUVEC, immunofluorescence, MLSMR starter and 10KST1 sets (AID 487;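 active = visually confirmed hit in the image check and inhibition above 20%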;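 as to inhibition: signal is fraction of cell area covered by stained E-selectin grains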;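 as to nuclei count: 100% = median nuclei count of all wells on the same plate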); conditions: HUVEC TNFalpha-induced E-selectin immunofluorescence imaging, at 2 µM; inhibition: stronger effect = higher value; nuclei count: measured here: cell number, toxicity
# [4] = molecular target: Voltage-gated potassium channel subunit beta-2 (Rattus norvegicus) (UniProt P62483); assay: KvBeta enzyme negative modulators, primary screen, biochemical, NADPH fluorescence (AID 622;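 active = fluorescence slope higher than the sample average by over 3 SD, cut at about -0.22 in these data, passing the limit was not always enough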;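 also: slope of raw intensity against log time taken from 70 to 1610 s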); conditions: recombinant KvBeta, 4-cyanobenzaldehyde reduction, at 10 µM, stronger effect = higher value
# Voltage-gated potassium channel subunit beta-2 (Rattus norvegicus), sequence (P62483 whole entry, looked up): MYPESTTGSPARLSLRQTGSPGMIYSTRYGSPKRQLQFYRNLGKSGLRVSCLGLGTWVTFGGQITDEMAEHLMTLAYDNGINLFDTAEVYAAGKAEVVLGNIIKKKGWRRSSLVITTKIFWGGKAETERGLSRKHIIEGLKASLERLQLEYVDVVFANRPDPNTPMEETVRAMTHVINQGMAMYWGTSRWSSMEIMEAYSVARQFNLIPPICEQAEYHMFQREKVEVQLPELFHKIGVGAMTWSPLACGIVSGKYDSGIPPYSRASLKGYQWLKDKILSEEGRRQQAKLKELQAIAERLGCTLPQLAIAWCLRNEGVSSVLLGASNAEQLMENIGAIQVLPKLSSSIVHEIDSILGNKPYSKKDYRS
# [5] = molecular target: Voltage-gated potassium channel subunit beta-2 (Rattus norvegicus) (UniProt P62483); assay: KvBeta positive modulators, primary screen, biochemical, NADPH fluorescence (AID 623); conditions: Recombinant KvBeta, NADPH fluorescence decrease slope, 10 min; at 10 µM; stronger effect = lower value;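 also: fluorescence intensity change per second fitted from 20 to 320 s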
# [6] = molecular target: Alpha-2C adrenergic receptor (Homo sapiens) (UniProt P18825); assay: modulators of alpha2C/GIRK thallium flux, primary screen, cell-based, HEK293 alpha2C/GIRK1/2 (AID 624;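 active = fluorescence slope after compound addition differing from the mean of all screened samples at 99.7% confidence, in either direction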;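 also: slope of fluorescence ratio to pre-addition baseline per second over 15 to 24 s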); conditions: thallium flux BTC fluorescence, at 10 µM, actives lie on both sides
# Alpha-2C adrenergic receptor (Homo sapiens), sequence (P18825 whole entry, looked up): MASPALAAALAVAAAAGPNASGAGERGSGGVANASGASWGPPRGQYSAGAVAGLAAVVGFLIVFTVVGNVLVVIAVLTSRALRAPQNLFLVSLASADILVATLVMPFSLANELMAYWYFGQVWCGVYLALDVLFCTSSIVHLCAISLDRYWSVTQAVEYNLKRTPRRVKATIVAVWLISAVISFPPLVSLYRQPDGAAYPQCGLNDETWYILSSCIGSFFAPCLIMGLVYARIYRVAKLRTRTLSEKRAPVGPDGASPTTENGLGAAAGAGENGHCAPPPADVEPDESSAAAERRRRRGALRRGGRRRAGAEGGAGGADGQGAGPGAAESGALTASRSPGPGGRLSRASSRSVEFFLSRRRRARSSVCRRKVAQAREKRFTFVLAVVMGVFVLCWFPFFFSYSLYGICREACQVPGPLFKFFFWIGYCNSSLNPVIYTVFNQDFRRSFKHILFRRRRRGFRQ
# [7] = inhibitors of larval lipid processing in zebrafish, primary screen, whole organism, PED6 fluorescence, gall bladder and intestine (AID 686;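 active = a full or partial loss of lipid-probe fluorescence in the fish gall bladder, intestine or both, judged by eye; inactive = no fluorescence loss, or compound toxic to the fish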;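 also: larvae 5 to 7 days old with five fish per well; signal comes from phospholipase A2 cleavage of quenched PED6 carried via bile; overnight exposure to compound and PED6 before scoring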); conditions: Zebrafish larvae PED6 lipid processing, fluorescence scoring; screened at 20 µM (by protocol)
# Outline: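 system = live zebrafish larvae aged 5-7 days, whole organism | probe or stimulus = ingested quenched lipid PED6 at 100 nM | doses = 20 µM single dose | timing = overnight exposure | detection = fluorescence microscopy with visual scoring of gall bladder and intestine | read-out = visual per-well fluorescence inhibition score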
# [8] = inhibitors of Sendai virus-induced IRF3 signaling, primary screen, TLR/RLR signaling modifier project, cell-based, Sendai virus stimulus, luciferase, 10K MLSCN set (AID 602276;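 active = inhibition at or above 50% at 10 µM; inactive = inhibition below 50%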;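 also: firefly luciferase from ISG56 promoter only with Renilla not read in this screen; 0% = Sendai virus plus DMSO and 100% = medium plus DMSO without virus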); conditions: HEK293 RL24 IRF3 luciferase reporter, at 10 µM, stronger effect = higher value
# [9] = inhibitors of poly I:C-induced TLR3 signaling, primary screen, cell-based, poly I:C stimulus, luciferase, 10K MLSCN set (AID 602277;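 active = inhibition of the reporter signal at or above 50%; inactive = inhibition below 50%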); conditions: HEK293-TLR3 RL24 IRF3 luciferase reporter, at 10 µM, stronger effect = higher value
SMILES,cell count [1],inhibition [1],inhibition of aggregation [2],nuclei count [2] [%],inhibition [3],nuclei count [3] [%],fluorescence slope [4],NADPH fluorescence slope [5],slope [6],outcome [7],inhibition [8],inhibition [9]
O=C1c2ccccc2C(=O)N1c1cccc(-c2nc3ccccc3o2)c1,464,7.6% (inactive),4% (inactive),104,-175% (inactive),130,-0.384 (inactive),-5.2e-05 (inactive),0.00482 (inactive),inactive,2.66% (inactive),4.23% (inactive)
O=C(O)CC(C(=O)Nc1cccc(C(F)(F)F)c1)C1CCCO1 (stereo not drawn),548,-10.1% (inactive),9.8% (inactive),101,2.3% (inactive),92.1,-0.375 (inactive),-2.9e-05 (inactive),0.00461 (inactive),inactive,-2.64% (inactive),7.18% (inactive)
CC(C)(C)C(=O)OCC1OC(n2cnc(C(N)=O)n2)C(O)C1O (stereo not drawn),468,-8.7% (inactive),7.9% (inactive),88.9,49.3% (inactive),88,-0.382 (inactive),8.9e-07 (inactive),0.00529 (inactive),inactive,5.04% (inactive),4.14% (inactive)
Cc1cccc(NC(=O)CC2CCC2)c1,362,-4.1% (inactive),3% (inactive),97.1,40.7% (inactive),71.8,-0.435 (inactive),-2.3e-05 (inactive),0.00515 (inactive),inactive,3.07% (inactive),-0.215% (inactive)
Cc1cccc(C(=O)O)c1NC(=O)c1ccc(F)cc1,343,0.2% (inactive),-4.7% (inactive),99.9,21.9% (inactive),97.3,-0.333 (inactive),-1.3e-05 (inactive),0.00577 (inactive),inactive,-3.9% (inactive),2.7% (inactive)
O=P(CCNCc1ccco1)(c1ccccc1)c1ccccc1,322,9.5% (inactive),-14.2% (inactive),107,1.5% (inactive),112,-0.382 (inactive),-2.4e-05 (inactive),0.00716 (inactive),inactive,139% (active),91.3% (active)
CCn1cnc2sc(C(=O)Nc3ccc4c(c3)OCO4)c(C)c2c1=O,473,-14.7% (inactive),7.4% (inactive),102,-47.6% (inactive),90.6,-0.361 (inactive),-7e-05 (inactive),0.00678 (inactive),inactive,-47.3% (inactive),-111% (inactive)
Cc1ccc2c(c1)CCCN2C(=O)c1ccc2c(c1)OCO2,328,-0.6% (inactive),-0.1% (inactive),99.3,-117% (inactive),118,-0.457 (inactive),-5.1e-05 (inactive),0.00431 (inactive),inactive,4.95% (inactive),4.76% (inactive)
Cc1nc2ccc(C(=O)O)cc2c2c1CC(C)S2 (stereo not drawn),462,-3.8% (inactive),-4% (inactive),106,-20.4% (inactive),104,-0.38 (inactive),-4.3e-05 (inactive),0.00518 (inactive),inactive,13.9% (inactive),11.7% (inactive)
O=C(CN1CCN(c2ccc(F)cc2)CC1)OCc1ccccc1,662,11.1% (inactive),-6.3% (inactive),102,5.8% (inactive),118,-0.356 (inactive),-6.7e-05 (inactive),0.00472 (inactive),inactive,6.81% (inactive),6.58% (inactive)
O=C(Nc1ccc2c(c1)OCCO2)C1CCN(C(=O)c2ccc(F)cc2)CC1,397,4.1% (inactive),-5.3% (inactive),96.2,-14% (inactive),117,-0.368 (inactive),-7.6e-05 (inactive),0.00511 (inactive),inactive,-6.3% (inactive),-44.3% (inactive)
CCOC(=O)c1c2n(c3ccc(O)cc13)CCCCC2,571,7.1% (inactive),-7.5% (inactive),107,-113% (inactive),110,-0.413 (inactive),-3.4e-05 (inactive),0.00489 (inactive),inactive,-6.81% (inactive),1.43% (inactive)
COC(=O)c1ccc2c(=O)n(NC(C)=O)c(=S)[nH]c2c1,627,8.7% (inactive),-5% (inactive),108,-73.1% (inactive),114,-0.367 (inactive),-6.6e-05 (inactive),0.00487 (inactive),inactive,2.98% (inactive),-0.555% (inactive)
Cc1c(C)n(C(=O)CN2CCN(c3ccccn3)CC2)c2ccccc12,428,2.3% (inactive),2.9% (inactive),95.7,3.5% (inactive),131,-0.376 (inactive),-3.7e-05 (inactive),0.00497 (inactive),inactive,8.12% (inactive),11.3% (inactive)
